{"data": "Results pooled from the literature", "read-out": "cell growth or viability", "note": "Each line is one published result; the experiments were not run side by side."}
{"SMILES": "CCCCCCCCCCOc1cc2c(O)c(C(=O)OCC)cnc2cc1OCC", "cell line": "Huh-7", "conditions": "72 h", "quantity": "IC50", "result": "> 100 µM"}
{"SMILES": "CCOC(=O)CCc1ccccc1OP(=O)(OC[C@H]1O[C@@H](n2cnc3c(N)nc(N)nc32)[C@](C)(O)[C@@H]1O)Oc1ccccc1CCC(=O)OCC", "cell line": "Huh-7", "conditions": "replicon", "quantity": "CC50", "result": "> 10 µM"}
{"SMILES": "CC(C)(C)C(O)C(Oc1ccc(-c2ccccc2)cc1)n1cncn1 (centres unmarked)", "cell line": "Huh-7", "assay": "MTT", "conditions": "24 h", "quantity": "CC50", "result": "> 400 µM"}
{"SMILES": "COC(=O)[C@@H]1[C@@H](c2ccccc2)[C@]2(c3ccc(OC)cc3)Oc3cc(OC)cc(OC)c3[C@@]23N=C(C)N[C@@]13O", "cell line": "HepG2", "assay": "MTT", "conditions": "24 h", "quantity": "CC50", "result": "0.0658 µM"}
{"SMILES": "CCC/C=C/C=C/C(=O)O[C@H]1/C(=C/C(=O)OC)C[C@H]2C[C@H]([C@@H](C)O)OC(=O)C[C@H](O)C[C@@H]3C[C@H](OC(C)=O)C(C)(C)[C@](O)(C[C@@H]4C/C(=C/C(=O)OC)C[C@H](/C=C/C(C)(C)[C@]1(O)O2)O4)O3", "cell line": "BGM", "assay": "MTS", "conditions": "5 days", "quantity": "CC50", "result": "~100 µM"}
{"SMILES": "CC(C)[C@H](N)C(=O)N1CCC[C@H]1B(O)O", "cell line": "HEK-293T", "assay": "ATP luminescence", "conditions": "60 µM, 5 days", "quantity": "viability", "result": "97%"}
{"SMILES": "CC(C)(CO)C(=O)SCCOP(=O)(NCc1ccccc1)OC[C@H]1O[C@@H](n2cnc3c(=O)[nH]c(N)nc32)[C@](C)(O)[C@@H]1O (mixture of isomers)", "cell line": "Huh-7", "conditions": "replicon", "quantity": "CC50", "result": "> 10 µM"}
{"SMILES": "O=c1c(O[C@@H]2O[C@H](CO)[C@@H](O)[C@H](O)[C@H]2O)c(-c2ccc(O)cc2)oc2cc(O)cc(O)c12", "cell line": "HepG2", "assay": "WST-1", "quantity": "IC50", "result": "37.8 µM"}
